Results pooled from the literature.
Compare with care: the assays were run in different laboratories.
Target: Dual specificity protein kinase CLK1 (CLK1, Homo sapiens, UniProt P49759)
Technique: competition with immobilised ligand

| Structure (SMILES) | observed | concentration | remaining binding [%] |
| --- | --- | --- | --- |
| Cc1cnc(Nc2ccc(C(=O)N3CCC(N4CCCC4)CC3)cc2)nc1-c1cc2ccccc2s1 | binding | 1 µM | 8.3 |
| c1cncc(-c2cccc(Nc3nccc(NC4CCCCC4)n3)c2)c1 | binding | 10 µM | 1.1 |
| O=C(NCCCN1CCOCC1)c1ccc(Nc2ncc(Cl)c(-c3ccc(Cl)s3)n2)cc1 | binding | 1 µM | 3.6 |
| O=S(=O)(NC1CCC(c2cc(F)ccc2F)(S(=O)(=O)c2ccc(Cl)cc2)CC1)C(F)(F)F (centres unmarked) | cell-free assay | 1 µM | 78 |
| C=CC(=O)N1CCC(C(=O)NCC(=O)N2CCN(c3nc(-c4cnc(N)nc4C(F)F)nc(N4CCOCC4)n3)CC2)CC1 | binding | 1 µM | 93 |
| CNC(=O)c1ccccc1Nc1cc(Nc2ccc(N3CCOCC3)cc2OC)ncc1C(F)(F)F | binding | 1 µM | < 10 |
| O=C(c1ccc(Nc2ncc(Cl)c(-c3cc4ccccc4s3)n2)cc1)N1CCC(N2CCCC2)CC1 | binding | 1 µM | 3 |
| Cc1cc(C)c(-n2ccn3nc(-c4cccnc4)cc23)cc1NC(=O)c1cc(C#N)cc(S(F)(F)(F)(F)F)c1 | cell-free assay | 0.1 µM | 96.2 |
| CNC(=O)[C@@H]1CC[C@@H](n2c(-c3ccc4cnccc4c3)nc3ccc(C(=O)NCc4cccc(C(N)=O)c4)cc32)C1 | binding | 1 µM | 98 |
| C[C@@H](c1ccc(-n2cnc3c(N)ncnc32)cc1)N1CCc2nn(C)c(Cc3ccccc3)c2C1=O | binding | 0.1 µM | 67 |
| COc1cc(-c2cn(C3CCc4c(F)cccc4N(CC(F)(F)F)C3=O)nn2)ccc1-n1cnc(C)c1 (centres unmarked) | cell-free assay | 1 µM | 77 |
| COc1cnc(Nc2cccc(S(N)(=O)=O)c2)nc1N1CCN(c2ccccc2)C(=O)C1 | binding | 1 µM | 100 |
| CN([C@@H]1CCc2c(CC(=O)O)c3cc(S(C)(=O)=O)ccc3n2C1)S(=O)(=O)c1ccc(F)cc1 | cell-free assay | 1 µM | 100 |
| O=C(NCC1CCOCC1)c1n[nH]cc1NC(=O)c1c(F)cccc1F | binding | 1 µM | 30 |
